In brackets after ≈: the same amount, converted by molar mass. Entries after “also recorded” stand apart in the source; their conditions may differ.
Tests used:
U87 cells = experiment: CCK-8 cytotoxicity assay, U87 cells; format: cell-based, human
In short: (§1)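 CCK-8 viability assay in cells grown in high-glucose DMEM with 10% FBS at 37°C, 5% CO2. Peptide alone was tested at 0, 15, 30, 60 and 120 μg/mL in medium with 10% serum. Blank wells received medium only. Because the test material carries a fluorescent label, parallel wells without CCK-8 gave a D(450) background, which was subtracted. Viability (%) = (experimental − blank)/(control − blank) × 100. Three independent repeats, mean ± SD, t-test/one-way ANOVA.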

[1] = cited from earlier work
HEB cells = experiment: CCK-8 cytotoxicity assay, HEB cells; format: cell-based, human; conditions: TMVP1 0, 15, 30, 60, 120 μg/mL, P>0.05
In short: as §1

[2] = after combining with nanoprobes; cited from earlier work
[3] = system: FLT4 protein (U87 and U373 cells); experiment: Fluorescent peptide in vitro binding / colocalization with FLT4; format: cell-based, human; conditions: FAM-labeled TMVP1; confocal, green and red light brightness 110
[4] = UV-visible spectrophotometry of TMVP1 coupling rate; format: physicochemical; conditions: FAM-labeled TMVP1
In short: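 Coupling efficiency of the FAM-labelled peptide to liposomes was measured by UV-visible absorbance at 456 nm, before and after coupling. Coupling rate = (absorbance decrease)/(absorbance before coupling) × 100%. Liposome-bound peptide concentration was estimated from this rate.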

FLT4 = conditions: cited from earlier work
FLT4 protein = experiment: Surface plasmon resonance; format: binding; conditions: TMVP1 10 mg/mL; FLT4 protein 0.6 mg/mL on CM5 chip
In short: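 SPR on a […]. Recombinant FLT4 protein (0.6 mg/mL) was coupled directly to a CM5 chip as the solid phase. The peptide (10 mg/mL) was run as analyte in the mobile phase. The maximum binding response within 150 s was recorded in RU, where 1 RU = 1 pg/mm² surface change.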

| absorbance after coupling TMVP1 ([4]; 456 nm) | absorbance before coupling TMVP1 ([4]; 456 nm) | TMVP1 coupling rate ([4]; absorbance at 456 nm, (absorbance decrease before and after coupling)/(absorbance before coupling) × 100%) | TMVP1 concentration (from coupling rate) ([4]; estimated from coupling rate) | binding affinity to FLT4 (in words) (FLT4 protein) | Compound | IC50 (U87 cells; Homo sapiens, U-87 MG, read-out: IC50 (cytotoxicity)) | immunogenicity versus traditional monoclonal antibodies [1] | biological toxicity of peptide alone to HEB cells (HEB cells) | biocompatibility and in vivo stability [2] | fluorescence intensity, U87 versus U373 cell line [3] | binding speed to FLT4 versus traditional monoclonal antibodies (FLT4) | cytotoxicity of peptide alone towards U87 cells (U87 cells; CCK-8, U87 cells, TMVP1 0, 15, 30, 60, 120 μg/mL, P>0.05) |
| --- | --- | --- | --- | --- | --- | --- | --- | --- | --- | --- | --- | --- |
| – | – | – | – | – | Cn1nnc2c(C(N)=O)ncn2c1=O [TMZ, Temozolomide, reference compound] | 48.4 µg/mL (≈ 249 µM) | – | – | – | – | – | – |
| 0.069 | 0.296 | 76.68% | around 0.153 mg/mL | strong binding affinity | LARGR [TMVP1] | – | lower immunogenicity than traditional monoclonal antibodies | no significant biological toxicity | good biocompatibility and in vivo stability | the fluorescence intensity in the U87 cell line was higher than in the U373 cell line | faster binding speed | did not show significant cytotoxicity towards U87 cells; also recorded: no significant biological toxicity |

Reference: publication PMC12034291 (International Journal of Nanomedicine, 2025)
